# Assays:
# [1] = test system: Tumor Cell line; test: In vitro inhibition of cell growth; assay type: functional, Homo sapiens
# [2] = test system: Tumor Cell line; test: Concentration which reduces cell growth to level at the start of the experiment was reported as the mean graph medium for all the cell lines tested in vitro conditions; assay type: functional, Homo sapiens
# Procedure, shortened: (§1)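 NCI in vitro screen covering about 60 human cell lines from eight solid tumour types and leukaemia. Results were derived from dose-response curves. TGI is the concentration that holds cell growth at the level present at the start of the experiment. Values are given as log molar concentration. The mean graph midpoint (MG-MID) is the average across all cell lines tested, with a range of TGI values.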
# [3] = test system: BT-549; test: In vitro tumor cell growth inhibition was reported as the concentration that reduces BT-549 breast cancer cell growth to 50% of level at the start experiment.; assay type: functional; conditions: Homo sapiens, read-out: Log LC50 (the source's name) (converted)
# Procedure, shortened: (§2)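 Tested in the NCI in vitro anticancer screen, which covers about 60 human cell lines from eight solid-tumour types and leukaemia. Values were read from dose-response curves as log molar concentration. The endpoint is the concentration that reduces cell growth to 50% of the level at the start of the experiment (LC50).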
# [4] = test system: Hs-578T; test: In vitro tumor cell growth inhibition was reported as the concentration that reduces HS 578T breast cancer cell growth to 50% of level at the start experiment.; assay type: functional; conditions: Homo sapiens, read-out: Log LC50 (the source's name) (converted); procedure, shortened: as §2
# [5] = test system: M14; test: In vitro tumor cell growth inhibition was reported as the concentration that reduces M14 melanoma cell growth to 50% of level at the start experiment.; assay type: functional; conditions: Homo sapiens, read-out: Log LC50 (the source's name) (converted); procedure, shortened: as §2
# [6] = test system: MCF7; test: In vitro tumor cell growth inhibition was reported as the concentration that reduces MCF-7 breast cancer cell growth to level at the start experiment.; assay type: functional, Homo sapiens; procedure, shortened: as §1
# [7] = test system: MCF7; test: In vitro tumor cell growth inhibition was reported as the concentration that reduces MCF-7 breast cancer cell growth to 50% of level at the start experiment.; assay type: functional; conditions: Homo sapiens, read-out: Log LC50 (the source's name) (converted); procedure, shortened: as §2
# [8] = test system: LOX IMVI; test: In vitro tumor cell growth inhibition was reported as the concentration that reduces LOXIMVI melanoma cell growth to level at the start experiment.; assay type: functional, Homo sapiens; procedure, shortened: as §1
# [9] = test system: LOX IMVI; test: In vitro tumor cell growth inhibition was reported as the concentration that reduces LOXIMVI melanoma cell growth to 50% of level at the start experiment.; assay type: functional; conditions: Homo sapiens, read-out: Log LC50 (the source's name) (converted); procedure, shortened: as §2
# [10] = test system: MDA-MB-231; test: In vitro tumor cell growth inhibition was reported as the concentration that reduces MDA-MB-231/ATCC breast cancer cell growth to level at the start experiment.; assay type: functional, Homo sapiens; procedure, shortened: as §1
# [11] = test system: MDA-MB-231; test: In vitro tumor cell growth inhibition was reported as the concentration that reduces MDA-MB-231/ATCC breast cancer cell growth to 50% of level at the start experiment..; assay type: functional; conditions: Homo sapiens, read-out: Log LC50 (the source's name) (converted); procedure, shortened: as §2
# [12] = test system: MDA-N; test: In vitro tumor cell growth inhibition was reported as the concentration that reduces MDA-N breast cancer cell growth to level at the start experiment.; assay type: functional, Homo sapiens; procedure, shortened: as §1
# [13] = test system: MDA-N; test: In vitro tumor cell growth inhibition was reported as the concentration that reduces MDA-N breast cancer cell growth to 50% of level at the start experiment.; assay type: functional; conditions: Homo sapiens, read-out: Log LC50 (the source's name) (converted); procedure, shortened: as §2
# [14] = test system: MDA-MB-435; test: In vitro tumor cell growth inhibition was reported as the concentration that reduces MDA-MB-435 breast cancer cell growth to level at the start experiment.; assay type: functional, Homo sapiens; procedure, shortened: as §1
# [15] = test system: MDA-MB-435; test: In vitro tumor cell growth inhibition was reported as the concentration that reduces MDA-MB-435 breast cancer cell growth to 50% of level at the start experiment.; assay type: functional; conditions: Homo sapiens, read-out: Log LC50 (the source's name) (converted); procedure, shortened: as §2
# [16] = test system: Malme-3M; test: In vitro tumor cell growth inhibition was reported as the concentration that reduces MALME-3M melanoma cell growth to level at the start experiment.; assay type: functional, Homo sapiens; procedure, shortened: as §1
# [17] = test system: Malme-3M; test: In vitro tumor cell growth inhibition was reported as the concentration that reduces MALME-3M melanoma cell growth to 50% of level at the start experiment.; assay type: functional; conditions: Homo sapiens, read-out: Log LC50 (the source's name) (converted); procedure, shortened: as §2
# [18] = test system: SK-MEL-2; test: In vitro tumor cell growth inhibition was reported as the concentration that reduces SK-MEL-2 melanoma cell growth to 50% of level at the start experiment.; assay type: functional; conditions: Homo sapiens, read-out: Log LC50 (the source's name) (converted); procedure, shortened: as §2
# [19] = test system: SK-MEL-5; test: In vitro tumor cell growth inhibition was reported as the concentration that reduces SK-MEL-5 melanoma cell growth to level at the start experiment.; assay type: functional, Homo sapiens; procedure, shortened: as §1
# [20] = test system: SK-MEL-5; test: In vitro tumor cell growth inhibition was reported as the concentration that reduces SK-MEL-5 melanoma cell growth to 50% of level at the start experiment.; assay type: functional; conditions: Homo sapiens, read-out: Log LC50 (the source's name) (converted); procedure, shortened: as §2
# [21] = test system: T47D; test: In vitro tumor cell growth inhibition was reported as the concentration that reduces T-47D breast cancer cell growth to level at the start experiment.; assay type: functional, Homo sapiens; procedure, shortened: as §1
# [22] = test system: T47D; test: In vitro tumor cell growth inhibition was reported as the concentration that reduces T-47D breast cancer cell growth to 50% of level at the start experiment.; assay type: functional; conditions: Homo sapiens, read-out: Log LC50 (the source's name) (converted); procedure, shortened: as §2
# [23] = test system: BT-549; test: In vitro tumor cell growth inhibition was reported as the concentration that reduces BT-549 breast cancer cell growth to level at the start experiment.; assay type: functional, Homo sapiens; procedure, shortened: as §1
# [24] = test system: Hs-578T; test: In vitro tumor cell growth inhibition was reported as the concentration that reduces HS 578T breast cancer cell growth to level at the start experiment.; assay type: functional, Homo sapiens; procedure, shortened: as §1
# [25] = test system: M14; test: In vitro tumor cell growth inhibition was reported as the concentration that reduces M14 melanoma cell growth to level at the start experiment.; assay type: functional, Homo sapiens; procedure, shortened: as §1
# [26] = test system: SK-MEL-2; test: In vitro tumor cell growth inhibition was reported as the concentration that reduces SK-MEL-2 melanoma cell growth to level at the start experiment.; assay type: functional, Homo sapiens; procedure, shortened: as §1
smiles,measurement,setting,value
Cc1nc2c(o1)/C(=N\c1ccccc1)c1ccccc1C2=O,Range,[1],1.44
same,Log concentration,[2],-4.62
Cc1nc2c(o1)/C(=N\c1ccccc1)c1ccccc1/C2=N/c1ccccc1,Range,[1],0.49
same,Log concentration,[2],-4.02
Cc1nc2c(o1)C(=O)c1ccccc1/C2=N/c1ccccc1,CC50,[3],6.31 µM
same,CC50,[4],> 100 µM
same,Range,[1],2.02
same,Log concentration,[2],-5.13
same,CC50,[5],3.98 µM
same,Log concentration,[6],-5.3
same,CC50,[7],> 100 µM
same,Log concentration,[8],-5.6
same,CC50,[9],6.31 µM
same,Log concentration,[10],-4.7
same,CC50,[11],> 100 µM
same,Log concentration,[12],-6
same,CC50,[13],3.16 µM
same,Log concentration,[14],-6
same,CC50,[15],3.16 µM
same,Log concentration,[16],-5.6
same,CC50,[17],5.01 µM
same,CC50,[18],6.31 µM
same,Log concentration,[19],-5.6
same,CC50,[20],5.01 µM
same,Log concentration,[21],-5.1
same,CC50,[22],> 100 µM
same,Log concentration,[23],-5.5
same,Log concentration,[24],-5.3
same,Log concentration,[25],-5.9
same,Log concentration,[26],-5.6
